One may read the IC50 as the concentration that gives 50% inhibition. By solubility is commonly meant the concentration that dissolves in the medium under given conditions. Low values mean a poorly soluble substance, high ones a readily soluble substance.

These results are taken from ChEMBL document CHEMBL3632545, “1,3-Disubstituted and 1,3,3-trisubstituted adamantyl-ureas with isoxazole as soluble epoxide hydrolase inhibitors” (Bioorg Med Chem Lett, 2015).

The target of data set [1] is T1, Bifunctional epoxide hydrolase 2 (Homo sapiens, UniProt P34913).
T1 sequence (P34913 whole entry): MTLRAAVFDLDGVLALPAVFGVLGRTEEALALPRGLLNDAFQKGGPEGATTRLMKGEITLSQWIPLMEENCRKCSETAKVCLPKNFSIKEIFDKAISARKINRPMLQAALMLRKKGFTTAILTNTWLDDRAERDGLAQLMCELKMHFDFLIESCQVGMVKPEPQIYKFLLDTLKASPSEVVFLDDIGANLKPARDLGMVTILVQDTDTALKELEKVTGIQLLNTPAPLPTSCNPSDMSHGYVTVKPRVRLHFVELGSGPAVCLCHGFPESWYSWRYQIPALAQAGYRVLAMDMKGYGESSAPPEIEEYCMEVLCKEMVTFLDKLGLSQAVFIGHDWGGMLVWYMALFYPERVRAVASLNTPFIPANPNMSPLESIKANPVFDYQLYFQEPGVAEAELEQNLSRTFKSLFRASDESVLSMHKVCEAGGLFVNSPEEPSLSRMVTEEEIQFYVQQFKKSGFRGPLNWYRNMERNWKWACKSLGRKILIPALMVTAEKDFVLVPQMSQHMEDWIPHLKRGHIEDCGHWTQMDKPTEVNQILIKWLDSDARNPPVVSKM
The data set is described as follows: Inhibition of recombinant human soluble epoxide hydrolase using CMNPC as substrate by kinetic fluorescent assay. The method in brief: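 Recombinant purified human sEH, CMNPC substrate, kinetic fluorescence read-out; IC50 derived. Where reported, values are the mean ± standard deviation of three separate measurements.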

Data set [2] in a line: Solubility of compound in sodium phosphate buffer at pH 7.4. It counts as physicochemical. The method in brief:
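Measured in 0.1 M sodium phosphate buffer, pH 7.4, containing 1% DMSO; reported as a concentration range bracketing the solubility limit (μM).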

A short description of data set [3]: Metabolic stability in human liver microsomes assessed as compound remaining at 1 uM after 30 mins by LC/MS/MS analysis in absence of NADPH generating system. To be noted: read-out: Stability. Type of data set: ADME. The method, boiled down: (§1)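 Compound at 1 μM incubated with human liver microsomes (1 mg/mL) at 37°C for 30 minutes, with or without an NADPH generating system. Read-out is percent of compound remaining. Values are the average of triplicates ± standard deviation.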
(Liver microsomes are a subcellular fraction often used to study metabolism.)

Data set [4] in a line: Metabolic stability in human liver microsomes assessed as compound remaining at 1 uM after 30 mins by LC/MS/MS analysis in presence of NADPH generating system. It counts as ADME. The conditions noted are these: read-out: Stability. The method in brief:
as §1

Each structure is given as a SMILES string. Values after ≈ are worked out from the molar mass of the structure shown.

For `Cc1cc(C2CCCN2C(=O)NCC23CC4CC(CC(C4)C2)C3)on1` (stereo unspecified), in data set [1], the IC50 came out at 91 nM. The molecule further showed a solubility in data set [2] of 575 µM (≈ 197 µg/mL).
Taken in the same sequence, the figures for `CC(C)c1cc(C2CCCN2C(=O)NCC23CC4CC(CC(C4)C2)C3)no1` (stereo unspecified) were 247 nM and 250 µM (≈ 92.9 µg/mL).
Taken in the same sequence, the figures for `Cc1cc(C2CCCN2C(=O)NCC23CC4CC(CC(C4)C2)C3)no1` (stereo unspecified) were 524 nM and 525 µM (≈ 180 µg/mL).
Take `O=C(NCc1cc(-c2ccco2)on1)NCC12CC3CC(CC(C3)C1)C2`: in data set [1], the IC50 was 4.9 nM. This molecule also displayed a solubility in data set [2] of 75 µM (≈ 26.7 µg/mL). Besides, the remaining at 0.5 h, 1 µM in data set [3] came out at 91%; in data set [4], 0.4%.
As to `CC(C)c1cc(CN(C)C(=O)NCC23CC4CC(CC(C4)C2)C3)no1`, the IC50 in data set [1] was determined as 576 nM. In data set [2], this molecule came in with a solubility of 200 µM (≈ 69.1 µg/mL).
`COc1ccc(-c2cc(CNC(=O)NCC34CC5CC(CC(C5)C3)C4)no2)cc1`: in data set [1], the IC50 is 12.9 nM. The molecule also returned a solubility in data set [2] of 100 µM (≈ 39.6 µg/mL). In addition, the remaining at 0.5 h, 1 µM in data set [3] is 87%; in data set [4], 0.8%.
As to `CCc1cc(CNC(=O)NCC23CC4CC(CC(C4)C2)C3)on1`, the IC50 in data set [1] amounted to 29.4 nM. In data set [2], this molecule had a solubility of 300 µM (≈ 95.2 µg/mL).
Turning to `Cc1ccc(-c2cc(CNC(=O)NCC34CC5CC(CC(C5)C3)C4)no2)cc1`, the half-maximal inhibitory concentration (IC50) in data set [1] was found to be 15.4 nM. The molecule further yielded a solubility in data set [2] of 75 µM (≈ 28.5 µg/mL). In addition, the remaining at 0.5 h, 1 µM in data set [3] was determined as 97%; in data set [4], 0.4%.
Regarding `CC(C)c1cc(CN(C)C(=O)NCC23CC4CC(CC(C4)C2)C3)on1`, the IC50 in data set [1] is 191 nM. Moreover, the concentration in solution in data set [2] (solubility) was 350 µM (≈ 121 µg/mL).
For the molecule `O=C(NCc1cc(-c2cccc(F)c2)no1)NCC12CC3CC(CC(C3)C1)C2`, the IC50 in data set [1] stood at 16.6 nM. The same molecule yielded a solubility in data set [2] of 75 µM (≈ 28.8 µg/mL). Besides, the results for the remaining at 0.5 h, 1 µM in data set [3] and in data set [4] were 97% and 0.3%, respectively.
Taken in the same sequence, the figures for `Cc1ccc(-c2cc(CNC(=O)NC34CC5CC(C)(CC(C)(C5)C3)C4)no2)cc1` were 25.8 nM, 125 µM (≈ 49.2 µg/mL), 115% and 0.4%.
Regarding `Cc1cc(CNC(=O)NC23CC4CC(C)(CC(C)(C4)C2)C3)on1`, the IC50 in data set [1] was determined as 123 nM. This molecule also came in with a solubility in data set [2] of 200 µM (≈ 63.5 µg/mL). Besides, the remaining at 0.5 h, 1 µM was 83% in data set [3] and 0.1% in data set [4].
Taken in the same sequence, the figures for `Cc1cc(CNC(=O)NCC23CC4CC(CC(C4)C2)C3)on1` were 6.7 nM, 450 µM (≈ 137 µg/mL), 72% and 2.9%.
Turning to `O=C(NCc1cc(-c2ccc(F)cc2)no1)NCC12CC3CC(CC(C3)C1)C2`, the IC50 in data set [1] turned out to be 10.5 nM. The molecule further returned a solubility in data set [2] of 50 µM (≈ 19.2 µg/mL).
As for `COc1ccc(-c2cc(CNC(=O)NC34CC5CC(C)(CC(C)(C5)C3)C4)no2)cc1`, the IC50 in data set [1] came to 15 nM. This molecule returned a solubility in data set [2] of 25 µM (≈ 10.2 µg/mL). Besides, the remaining at 0.5 h, 1 µM in data set [3] is 102%; in data set [4], 0.4%.
Taken in the same sequence, the figures for `CC12CC3CC(C)(C1)CC(NC(=O)NCc1cc(-c4ccco4)on1)(C3)C2` were 4.1 nM, 75 µM (≈ 27.7 µg/mL), 95% and 0.3%.
Taken in the same sequence, the figures for `CC12CC3CC(C)(C1)CC(NC(=O)NCc1cc(-c4cccc(F)c4)no1)(C3)C2` were 17 nM, 75 µM (≈ 29.8 µg/mL), 92% and 0.4%.
Regarding `CC(C)c1cc(CNC(=O)NCC23CC4CC(CC(C4)C2)C3)on1`, the IC50 in data set [1] was 44.6 nM. In data set [2], the concentration in solution (solubility) was 125 µM (≈ 41.4 µg/mL).
